Data on 16 molecules can be found in ChEMBL document CHEMBL4406880, “Design, synthesis, and bioactivity of dihydropyrimidine derivatives as kinesin spindle protein inhibitors” (Bioorg Med Chem, 2019).

What all share (type): functional
One assay has as its system OVCAR-8. The assay can be described thus: Growth inhibition of human OVCAR8 cells assessed as growth percentage at 10 uM incubated for 48 hrs by sulforhodamine B assay relative to control. As to conditions: OVCAR-8, 48 h, read-out: Activity. The procedure, abridged: (§1)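 NCI-60 single-dose screen. Cells were grown in RPMI 1640 with 5% FBS and 2 mM L-glutamine and plated at 5,000–40,000 cells/well. After an overnight preincubation at 37 °C in 5% CO2, compound was added at a final 10 µM from a DMSO stock, with DMSO/PBS controls. After 48 h, cells were TCA-fixed and stained with 0.4% SRB, and absorbance was read at 515 nm. Growth is given as a percentage of untreated control.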

A further assay relates to SK-MEL-2. The assay can be described thus: Growth inhibition of human SK-MEL-2 cells assessed as growth percentage at 10 uM incubated for 48 hrs by sulforhodamine B assay relative to control. As to conditions: SK-MEL-2, 48 h, read-out: Activity. The method in brief:
as §1
For orientation: In SRB staining, fixed cells bind dye roughly in proportion to their protein.

For the next assay, the system named is SW-620. Kind of assay: Growth inhibition of human SW620 cells assessed as growth percentage at 10 uM incubated for 48 hrs by sulforhodamine B assay relative to control. The settings on record: SW-620, 48 h, read-out: Activity. The method in brief: as §1
Another assay deals with SF-295. Kind of assay: Growth inhibition of human SF295 cells assessed as growth percentage at 10 uM incubated for 48 hrs by sulforhodamine B assay relative to control. The settings on record: SF-295, 48 h, read-out: Activity. The procedure, abridged: as §1
A further assay deals with HOP-62. Kind of assay: Growth inhibition of human HOP62 cells assessed as growth percentage at 10 uM incubated for 48 hrs by sulforhodamine B assay relative to control. As to conditions: HOP-62, 48 h, read-out: Activity. The method in brief: (§2)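 NCI-60 one-dose screen. Cells in RPMI 1640 with 5% FBS and 2 mM L-glutamine, seeded at 5,000–40,000 cells/well according to doubling time, and preincubated overnight at 37 °C, 5% CO2. A time-zero plate was TCA-fixed at drug addition. Compound from DMSO stock, final 10 µM, 48 h; DMSO vehicle controls. Fixation with TCA, 10% final (16% for suspension cells). SRB stain, Tris solubilization, A515. Result given as % growth versus untreated cells.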

In another assay the test system is COLO 205. Kind of assay: Growth inhibition of human COLO205 cells assessed as growth percentage at 10 uM incubated for 48 hrs by sulforhodamine B assay relative to control. The settings on record: COLO 205, 48 h, read-out: Activity. The method in brief: (§3)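 NCI-60 one-dose screen: cells in RPMI 1640 with 5% FBS and 2 mM L-glutamine, plated at 5,000–40,000 cells/well and preincubated 24 h at 37 °C, 5% CO2. Compound is added from a DMSO stock to a final 10 µM and incubated 48 h. Cells are TCA-fixed and stained with sulforhodamine B, read at 515 nm. Output is % growth versus untreated control, with a time-zero plate.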

Another assay deals with CCRF-CEM. The assay can be described thus: Growth inhibition of human CCRF-CEM cells assessed as growth percentage at 10 uM incubated for 48 hrs by sulforhodamine B assay relative to control. The settings on record: read-out: Activity. The procedure, abridged: as §3
For another assay, the system named is UACC-257. Kind of assay: Growth inhibition of human UACC257 cells assessed as growth percentage at 10 uM incubated for 48 hrs by sulforhodamine B assay relative to control. As to conditions: UACC-257, 48 h, read-out: Activity. The procedure, abridged: as §1
For a further assay, the system named is MOLT-4. The assay can be described thus: Growth inhibition of human MOLT4 cells assessed as growth percentage at 10 uM incubated for 48 hrs by sulforhodamine B assay relative to control. The settings on record: MOLT-4, 48 h, read-out: Activity. The method in brief:
as §2

In another assay the test system is SN12C. Kind of assay: Growth inhibition of human SN12C cells assessed as growth percentage at 10 uM incubated for 48 hrs by sulforhodamine B assay relative to control. As to conditions: read-out: Activity. The method in brief:
as §1

For `CC(=O)N1C(=S)NC(C)=C(C(=O)OC(C)C)C1c1ccc2c(c1)OCO2` (racemic), the growth at 10 µM is 96.4% with OVCAR-8; 110% in the assay on SK-MEL-2; 102% in the assay on SW-620; 99.4% with SF-295; 88.5% in the assay on HOP-62; 99.5% with COLO 205. In addition, the growth at 10 µM in the assay on CCRF-CEM was determined as 81.5%; in the assay with UACC-257, 104%; in the assay with MOLT-4 it was 95.2%; in the assay on SN12C, 93.1%.

For `CC(=O)C1=C(C)NC(=S)NC1c1ccc2c(c1)OCO2` (racemic), the growth at 10 µM with OVCAR-8 worked out at 103%; in the assay with SK-MEL-2, 106%; in the assay on SW-620 it was 106%; with SF-295, 104%; in the assay with HOP-62 it was 104%; in the assay on COLO 205, 109%. For the same molecule, the growth at 10 µM in the assay with CCRF-CEM stood at 101%; with UACC-257, 102%; in the assay on MOLT-4, 98.8%; with SN12C, 104%.

Consider `CC(=O)N1C(=S)NC(C)=C(C(=O)OCC(C)C)C1c1ccc2c(c1)OCO2` (racemic), for which the growth at 10 µM in the assay on OVCAR-8 is 95.9%; in the assay with SK-MEL-2, 102%; with SW-620, 97.3%; with SF-295 it was 101%; with HOP-62, 91.9%; in the assay on COLO 205 it was 101%. Moreover, the growth at 10 µM with UACC-257 came out at 99.5%; with MOLT-4 it was 95.1%; in the assay with SN12C, 94.8%.

Take `CC1=C(C(=O)c2ccccc2)C(c2ccc3c(c2)OCO3)NC(=O)N1` (racemic): the growth at 10 µM came to 99.3% in the assay with OVCAR-8; 105% in the assay with SK-MEL-2; 98.5% with SW-620; 101% in the assay with SF-295; 99.2% in the assay with HOP-62; 114% with COLO 205. Further, the growth at 10 µM in the assay on CCRF-CEM stood at 98.5%; in the assay with UACC-257, 98%; with MOLT-4 it was 103%; in the assay with SN12C it was 97%.

`COCCOC(=O)C1=C(C)NC(=O)NC1c1ccc2c(c1)OCO2` (racemic): the growth at 10 µM turned out to be 99.3% with OVCAR-8; 104% with SK-MEL-2; 97% in the assay on SW-620; 98.5% in the assay with SF-295; 108% with HOP-62; 102% in the assay on COLO 205. Moreover, the growth at 10 µM in the assay on CCRF-CEM stood at 99%; in the assay with UACC-257 it was 103%; with MOLT-4, 101%; in the assay with SN12C, 102%.

Turning to `COCCOC(=O)C1=C(C)NC(=S)N(C(C)=O)C1c1ccc2c(c1)OCO2` (racemic), the growth at 10 µM stood at 99.3% with OVCAR-8; 108% in the assay on SK-MEL-2; 100% in the assay on SW-620; 98.5% in the assay with SF-295; 87.7% in the assay on HOP-62; 100% in the assay on COLO 205. The values for the growth at 10 µM with UACC-257, with MOLT-4 and with SN12C were 95.3%, 103% and 96.7%, respectively.

As to `CC1=C(C(=O)OCC(C)C)C(c2ccc3c(c2)OCO3)NC(=O)N1` (racemic), the growth at 10 µM in the assay on OVCAR-8 was 103%; in the assay on SK-MEL-2 it was 104%; with SW-620, 113%; in the assay with SF-295, 99.5%; with HOP-62 it was 114%; in the assay on COLO 205, 119%. Also, the growth at 10 µM in the assay on CCRF-CEM worked out at 104%; in the assay on UACC-257 it was 103%; with MOLT-4, 109%; with SN12C it was 105%.

As to `O=C1NC2=C(C(=O)c3ccccc32)C(c2ccc3c(c2)OCO3)N1` (racemic), the growth at 10 µM turned out to be 102% in the assay on OVCAR-8; 108% in the assay with SK-MEL-2; 104% in the assay with SW-620; 103% with SF-295; 96.1% with HOP-62; 115% in the assay with COLO 205. For the same molecule, the growth at 10 µM came to 103% in the assay with CCRF-CEM, 100% in the assay on UACC-257, 104% with MOLT-4 and 100% with SN12C.

For the molecule `CC(=O)C1=C(C)NC(=O)NC1c1ccc2c(c1)OCO2` (racemic), the growth at 10 µM with OVCAR-8 came out at 103%; in the assay on SK-MEL-2, 110%; with SW-620 it was 104%; with SF-295, 106%; in the assay on HOP-62, 103%; in the assay with COLO 205, 104%. Besides, the growth at 10 µM with CCRF-CEM came to 98.5%; in the assay on UACC-257, 107%; in the assay on MOLT-4 it was 103%; in the assay with SN12C, 102%.

As to `CC1=C(C(=O)OC(C)C)C(c2ccc3c(c2)OCO3)NC(=S)N1` (racemic), the growth at 10 µM in the assay on OVCAR-8 was 102%; in the assay with SK-MEL-2, 102%; in the assay on SW-620, 107%; with SF-295 it was 95.8%; in the assay with HOP-62, 119%; in the assay on COLO 205, 123%. Besides, the growth at 10 µM is 105% in the assay on CCRF-CEM, 100% in the assay on UACC-257, 110% with MOLT-4 and 105% in the assay with SN12C.

Regarding `CC1=C(C(=O)OC(C)C)C(c2ccc3c(c2)OCO3)NC(=O)N1` (racemic), the growth at 10 µM was 100% in the assay on OVCAR-8; 108% in the assay with SK-MEL-2; 109% with SW-620; 104% in the assay with SF-295; 117% in the assay with HOP-62; 124% in the assay with COLO 205. Further, the growth at 10 µM was determined as 113% with CCRF-CEM, 104% in the assay with UACC-257, 108% in the assay with MOLT-4 and 92.3% in the assay on SN12C.

As for `O=C1C2=C(NC(=S)NC2c2ccc3c(c2)OCO3)c2ccccc21` (racemic), the growth at 10 µM in the assay on OVCAR-8 was determined as 102%; in the assay on SK-MEL-2, 105%; in the assay on SW-620, 95.2%; with SF-295 it was 102%; in the assay with HOP-62 it was 104%; in the assay on COLO 205 it was 113%. Also, the growth at 10 µM is 108% in the assay with CCRF-CEM, 102% in the assay on UACC-257, 104% in the assay on MOLT-4 and 95.8% in the assay with SN12C.

Regarding `CC1=C(C(=O)OCC(C)C)C(c2ccc3c(c2)OCO3)NC(=S)N1` (racemic), the growth at 10 µM came to 102% with OVCAR-8; 101% in the assay with SK-MEL-2; 115% in the assay on SW-620; 104% in the assay with SF-295; 121% in the assay on HOP-62; 123% with COLO 205. The growth at 10 µM came to 101% in the assay on CCRF-CEM, 95.6% in the assay with UACC-257, 89.1% with MOLT-4 and 106% with SN12C.

Regarding `CC1=C(C(=O)OCc2ccccc2)C(c2ccc3c(c2)OCO3)NC(=S)N1` (racemic), the growth at 10 µM was determined as 97.5% in the assay on OVCAR-8; 96.7% in the assay with SK-MEL-2; 94.2% with SW-620; 102% in the assay on SF-295; 106% with HOP-62; 117% in the assay with COLO 205. The growth at 10 µM was found to be 100% in the assay with CCRF-CEM, 96.7% in the assay with UACC-257, 78.2% in the assay with MOLT-4 and 96.8% in the assay with SN12C.

For `CC1=C(C(=O)OCc2ccccc2)C(c2ccc3c(c2)OCO3)NC(=O)N1` (racemic), the growth at 10 µM in the assay with OVCAR-8 was found to be 101%; with SK-MEL-2, 101%; in the assay on SW-620 it was 109%; in the assay with SF-295 it was 95.3%; with HOP-62 it was 114%; in the assay on COLO 205, 116%. In addition, the growth at 10 µM worked out at 103% in the assay on CCRF-CEM, 103% in the assay with UACC-257, 104% in the assay on MOLT-4 and 101% with SN12C.

On to `COCCOC(=O)C1=C(C)NC(=S)NC1c1ccc2c(c1)OCO2` (racemic), for which the growth at 10 µM in the assay with OVCAR-8 was determined as 102%; in the assay on SK-MEL-2, 93%; in the assay on SW-620, 106%; in the assay with SF-295, 105%; with HOP-62, 98%; in the assay with COLO 205 it was 117%. Moreover, the growth at 10 µM in the assay on CCRF-CEM stood at 104%; in the assay on UACC-257, 90.2%; in the assay on MOLT-4 it was 96.9%; in the assay with SN12C, 104%.
